Calls of active or inactive are those of the source.
How the values were obtained:
T47D [1] = assay: Inhibition of PR-A gene expression in human T47D cells at 25 nM by syber green assay; format: functional
How it was run: (§1)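 T47D cells plated at 80,000/well without antibiotics two days before Oligofectamine transfection with agRNA duplex (25 or 100 nM final); medium changed at 24 h, harvest day 5 unless stated otherwise. TRIzol total RNA; PR mRNA by real-time PCR with SYBR Green: 50 °C 2 min, 95 °C 10 min, 40 cycles 95 °C 15 s/60 °C 1 min.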

T47D [2] = assay: Inhibition of PR-B gene expression in human T47D cells at 25 nM by syber green assay; format: functional; how it was run: as §1
T47D [3] = assay: Inhibition of PR-A gene expression in human T47D cells at 25 nM by syber green assay in presence of 10 nM estradiol; format: functional, cell-based
T47D [4] = assay: Inhibition of PR-B gene expression in human T47D cells at 25 nM by syber green assay in presence of 10 nM estradiol; format: functional, cell-based
T47D [5] = assay: Inhibition of PR-A mRNA gene expression in human T47D cells at 100 nM by syber green assay; format: functional; how it was run: as §1
T47D [6] = assay: Inhibition of PR-B mRNA gene expression in human T47D cells at 100 nM by syber green assay; format: functional
How it was run: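 T47D cells in RPMI-1640 with 10% FBS, NEAA, insulin, 37 °C, 5% CO2. Plated two days before transfection without antibiotics. Oligofectamine-mediated duplex RNA transfection at 100 nM final, medium changed at 24 h, harvest five days post-transfection. Total RNA extracted with TRIzol. hPR mRNA quantified by SYBR Green qPCR: 50 °C 2 min, 95 °C 10 min, then 40 cycles of 95 °C 15 s / 60 °C 1 min.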

T47D [7] = assay: Effect of DNA methylation at (-112) CpG site near PR-B transcription start site (-13) in human T47D cells by sodium bisulfite sequencing analysis; format: functional, cell-based
How it was run: (§2)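 T47D cells (RPMI-1640, 10% FBS, NEAA, insulin; 37 °C, 5% CO2) transfected with agRNA duplexes via Oligofectamine, medium changed at 24 h. Genomic DNA bisulphite-treated, regions around AR and hPR-B start sites PCR-amplified (HotStarTaq, 100 ng treated DNA), gel-purified, TOPO TA cloned; 5–15 colonies per plate miniprepped and sequenced.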

T47D [8] = assay: Effect of DNA methylation at (-75) CpG site near PR-B transcription start site (-13) in human T47D cells by sodium bisulfite sequencing analysis; format: functional, cell-based; how it was run: as §2
T47D [9] = assay: Effect of DNA methylation at (-46) CpG site near PR-B transcription start site (-13) in human T47D cells by sodium bisulfite sequencing analysis; format: functional, cell-based; how it was run: as §2
T47D [10] = assay: Effect of DNA methylation at (-23) CpG site near PR-B transcription start site (-13) in human T47D cells by sodium bisulfite sequencing analysis; format: functional, cell-based; how it was run: as §2
T47D [11] = assay: Effect of DNA methylation at (+20) CpG site near PR-B transcription start site (-13) in human T47D cells by sodium bisulfite sequencing analysis; format: functional, cell-based
How it was run: (§3)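 T47D cells grown in RPMI-1640 with 10% FBS, 0.5% NEAA, insulin and P/S at 37 °C, 5% CO2. They were plated at 80,000 cells/well 2 days before lipid transfection with 25 nM or 100 nM duplex, with medium changed at 24 h. Cells were harvested 5 days post-transfection. 100 ng bisulfite-treated DNA was PCR-amplified, and products were TA-cloned. 5–15 colonies per plate were sequenced.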

T47D [12] = assay: Effect of DNA methylation at (+45) CpG site near PR-B transcription start site (-13) in human T47D cells by sodium bisulfite sequencing analysis; format: functional, cell-based; how it was run: as §2
T47D [13] = assay: Effect of DNA methylation at (+107) CpG site near PR-B transcription start site (-13) in human T47D cells by sodium bisulfite sequencing analysis; format: functional, cell-based; how it was run: as §3
T47D [14] = assay: Effect of DNA methylation at (+112) CpG site near PR-B transcription start site (-13) in human T47D cells by sodium bisulfite sequencing analysis; format: functional, cell-based; how it was run: as §3
T47D [15] = assay: Effect of DNA methylation at (+125) CpG site near PR-B transcription start site (-13) in human T47D cells by sodium bisulfite sequencing analysis; format: functional, cell-based; how it was run: as §3
T47D [16] = assay: Effect of DNA methylation at (+149) CpG site near PR-B transcription start site (-13) in human T47D cells by sodium bisulfite sequencing analysis; format: functional, cell-based; how it was run: as §3
T47D [17] = assay: Effect of DNA methylation at (+162) CpG site near PR-B transcription start site (-13) in human T47D cells by sodium bisulfite sequencing analysis; format: functional, cell-based; how it was run: as §3
T47D [18] = assay: Effect of DNA methylation at (+166) CpG site near PR-B transcription start site (-13) in human T47D cells by sodium bisulfite sequencing analysis; format: functional, cell-based; how it was run: as §3
T47D [19] = assay: Effect of DNA methylation at (+173) CpG site near PR-B transcription start site (-13) in human T47D cells by sodium bisulfite sequencing analysis; format: functional, cell-based; how it was run: as §3
T47D [20] = assay: Effect of DNA methylation at (+190) CpG site near PR-B transcription start site (-13) in human T47D cells by sodium bisulfite sequencing analysis; format: functional, cell-based; how it was run: as §3
T47D [21] = assay: Effect of DNA methylation at (+216) CpG site near PR-B transcription start site (-13) in human T47D cells by sodium bisulfite sequencing analysis; format: functional, cell-based; how it was run: as §3
T47D [22] = assay: Effect of DNA methylation at (+225) CpG site near PR-B transcription start site (-13) in human T47D cells by sodium bisulfite sequencing analysis; format: functional, cell-based; how it was run: as §3
T47D [23] = assay: Effect of DNA methylation at (+267) CpG site near PR-B transcription start site (-13) in human T47D cells by sodium bisulfite sequencing analysis; format: functional, cell-based; how it was run: as §3
T47D [24] = assay: Effect of DNA methylation at (+295) CpG site near PR-B transcription start site (-13) in human T47D cells by sodium bisulfite sequencing analysis; format: functional, cell-based; how it was run: as §3
T47D [25] = assay: Effect of DNA methylation at (+319) CpG site near PR-B transcription start site (-13) in human T47D cells by sodium bisulfite sequencing analysis; format: functional, cell-based; how it was run: as §3
T47D [26] = assay: Effect of DNA methylation at (+335) CpG site near PR-B transcription start site (-13) in human T47D cells by sodium bisulfite sequencing analysis; format: functional, cell-based; how it was run: as §3
T47D [27] = assay: Effect of DNA methylation at (+337) CpG site near PR-B transcription start site (-13) in human T47D cells by sodium bisulfite sequencing analysis; format: functional, cell-based; how it was run: as §3
T47D [28] = assay: Effect of DNA methylation at (+353) CpG site near PR-B transcription start site (-13) in human T47D cells by sodium bisulfite sequencing analysis; format: functional, cell-based; how it was run: as §3
T47D [29] = assay: Effect of DNA methylation at (+356) CpG site near PR-B transcription start site (-13) in human T47D cells by sodium bisulfite sequencing analysis; format: functional, cell-based; how it was run: as §3
T47D [30] = assay: Effect of DNA methylation at (+362) CpG site near PR-B transcription start site (-13) in human T47D cells by sodium bisulfite sequencing analysis; format: functional, cell-based; how it was run: as §3
T47D [31] = assay: Effect of DNA methylation at (+379) CpG site near PR-B transcription start site (-13) in human T47D cells by sodium bisulfite sequencing analysis; format: functional, cell-based; how it was run: as §3
T47D [32] = assay: Effect of DNA methylation at (+398) CpG site near PR-B transcription start site (-13) in human T47D cells by sodium bisulfite sequencing analysis; format: functional, cell-based; how it was run: as §3
T47D [33] = assay: Effect of DNA methylation at (+41) CpG site near PR-B transcription start site (-13) in human T47D cells by sodium bisulfite sequencing analysis; format: functional, cell-based; how it was run: as §3

Cc1cn(CC(=O)N(CCNC(=O)CN(CCNC(=O)CN(CCNC(=O)CN(CCNC(=O)CN(CCNC(=O)CN(CCNC(=O)CN(CCNC(=O)CN(CCNC(=O)CN(CCNC(=O)CN(CCNC(=O)CN(CCNC(=O)CN(CCNC(=O)CN(CCNC(=O)CN(CCNC(=O)CN(CCNC(=O)CN(CCNC(=O)CN(CCNC(=O)CN(CCNC(=O)CN(CCNC(=O)CN(CCNC(=O)CN)C(=O)Cn2cnc3c(N)ncnc32)C(=O)Cn2cnc3c(N)ncnc32)C(=O)Cn2cnc3c(=O)[nH]c(N)nc32)C(=O)Cn2ccc(N)nc2=O)C(=O)Cn2ccc(=O)[nH]c2=O)C(=O)Cn2cnc3c(=O)[nH]c(N)nc32)C(=O)Cn2ccc(=O)[nH]c2=O)C(=O)Cn2ccc(N)nc2=O)C(=O)Cn2ccc(=O)[nH]c2=O)C(=O)Cn2cnc3c(=O)[nH]c(N)nc32)C(=O)Cn2cnc3c(=O)[nH]c(N)nc32)C(=O)Cn2ccc(N)nc2=O)C(=O)Cn2ccc(N)nc2=O)C(=O)Cn2cnc3c(N)ncnc32)C(=O)Cn2cnc3c(=O)[nH]c(N)nc32)C(=O)Cn2ccc(=O)[nH]c2=O)C(=O)Cn2ccc(N)nc2=O)C(=O)Cn2ccc(N)nc2=O)C(=O)Cn2cnc3c(N)ncnc32)CC(=O)NCCN(CC(=O)NCC(=O)O)C(=O)Cn2cc(C)c(=O)[nH]c2=O)c(=O)[nH]c1=O
72%: inhibition at 0.025 µM (T47D [1])
80%: inhibition at 0.025 µM (T47D [2])
100%: inhibition at 0.1 µM (T47D [5]) | inhibition at 0.1 µM (T47D [6])
active: inhibition (T47D [3]) | inhibition (T47D [4])
inactive: Activity (T47D [7]) | Activity (T47D [8]) | Activity (T47D [9]) | Activity (T47D [10]) | Activity (T47D [11]) | Activity (T47D [12]) | Activity (T47D [13]) | Activity (T47D [14]) | Activity (T47D [15]) | Activity (T47D [16]) | Activity (T47D [17]) | Activity (T47D [18]) | Activity (T47D [19]) | Activity (T47D [20]) | Activity (T47D [21]) | Activity (T47D [22]) | Activity (T47D [23]) | Activity (T47D [24]) | Activity (T47D [25]) | Activity (T47D [26]) | Activity (T47D [27]) | Activity (T47D [28]) | Activity (T47D [29]) | Activity (T47D [30]) | Activity (T47D [31]) | Activity (T47D [32]) | Activity (T47D [33])
